The values below come from ChEMBL document CHEMBL4257453, “Identification of karanjin isolated from the Indian beech tree as a potent CYP1 enzyme inhibitor with cellular efficacy via screening of a natural product repository” (Medchemcomm, 2018).

By inhibition is commonly meant the relative decrease from the control value, in per cent. As usually defined, the IC50 is the concentration that gives 50% inhibition.

For series [1], the target named is CYP2D6 (Homo sapiens, UniProt P10635). Nature of the series: Inhibition of recombinant human CYP2D6 expressed in baker's yeast-derived microsomes (Sacchrosomes) at 10 uM using 7-ethoxy-methyloxy-3-cyanocoumarin substrate by EROD assay relative to control. In kind it is ADME. To be noted: probe 7-ethoxy-methyloxy-3-cyanocoumarin. In a few lines:
(§1)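 Yeast microsomes carrying recombinant CYP (Sacchrosomes). […] Substrates per isoform are 7-ethoxyresorufin, 3-cyano-7-ethoxycoumarin, EOMCC or dibenzylfluorescein, read as endpoint fluorescence. Background from compound-only wells without enzyme is subtracted. Independent triplicate runs; α-naphthoflavone positive control.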

The target in series [2] is T1, CYP1A1 (Homo sapiens, UniProt P04798).
T1 sequence (P04798 whole entry): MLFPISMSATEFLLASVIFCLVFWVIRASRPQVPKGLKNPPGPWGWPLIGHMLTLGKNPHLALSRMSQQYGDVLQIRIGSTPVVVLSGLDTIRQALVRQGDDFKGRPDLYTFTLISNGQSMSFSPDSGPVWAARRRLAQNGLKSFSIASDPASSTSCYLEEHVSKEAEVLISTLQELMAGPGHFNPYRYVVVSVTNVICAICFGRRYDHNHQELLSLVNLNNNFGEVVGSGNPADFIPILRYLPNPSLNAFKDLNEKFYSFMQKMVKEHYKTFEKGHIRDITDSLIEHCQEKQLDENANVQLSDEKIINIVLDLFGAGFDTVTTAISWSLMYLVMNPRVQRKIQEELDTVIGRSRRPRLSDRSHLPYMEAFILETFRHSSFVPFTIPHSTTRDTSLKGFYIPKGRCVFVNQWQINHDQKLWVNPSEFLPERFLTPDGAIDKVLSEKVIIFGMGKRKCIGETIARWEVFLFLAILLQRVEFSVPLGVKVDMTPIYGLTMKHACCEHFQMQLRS
Nature of the series: Inhibition of human recombinant CYP1A1 expressed in HEK293 cells at 10 uM using 7-ethoxyresorufin substrate preincubated for 30 mins followed by substrate addition and measured after 60 mins by fluorescence assay relative to control. It is filed as cell-based. To be noted: HEK293 cells expressing human recombinant CYP1A1, probe 7-ethoxyresorufin. The essentials:
(§2)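 HEK293 cells adapted to suspension and transiently transfected with pcDNA3.1 plasmids carrying the individual CYP; 100×10^3 cells per well in triplicate. […] Fluorogenic substrate is then added at 5 μM and fluorescence read for 60 min.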

Series [3] concerns the target T1, CYP1A1. Nature of the series: Inhibition of recombinant human CYP1A1 expressed in baker's yeast-derived microsomes (Sacchrosomes) at 10 uM using 7-ethoxyresorufin substrate by EROD assay relative to control. The note with it: probe 7-ethoxyresorufin. In a few lines: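 Yeast microsomes carrying recombinant CYP (Sacchrosomes). Substrates per isoform are 7-ethoxyresorufin, 3-cyano-7-ethoxycoumarin, EOMCC or dibenzylfluorescein, read as endpoint fluorescence. Background from compound-only wells without enzyme is subtracted. Independent triplicate runs; α-naphthoflavone positive control.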

The species named for series [4] is Homo sapiens. Nature of the series: Selectivity index, ratio of IC50 for inhibition of human recombinant CYP1B1 expressed in HEK293 cells by fluorescence assay to IC50 for inhibition of human recombinant CYP1A1 expressed in HEK293 cells by fluorescence assay. It is filed as cell-based. In a few lines: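 HEK293 suspension cells transiently transfected with pcDNA3.1/CYP1B1 or pcDNA3.1/CYP1A1, 100×10^3 cells per well in triplicate. Compound (1 nM to 30 μM) preincubated 30 min at 37 °C, 8% CO2. 7-Ethoxyresorufin then added at 5 μM, and resorufin fluorescence (EROD) read over 60 min. IC50 taken from concentration-response for each isoform; index = CYP1B1 IC50 / CYP1A1 IC50.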

Series [5] has as its target T2, Cytochrome P450 1B1 (Homo sapiens, UniProt Q16678).
T2 sequence (Q16678 whole entry): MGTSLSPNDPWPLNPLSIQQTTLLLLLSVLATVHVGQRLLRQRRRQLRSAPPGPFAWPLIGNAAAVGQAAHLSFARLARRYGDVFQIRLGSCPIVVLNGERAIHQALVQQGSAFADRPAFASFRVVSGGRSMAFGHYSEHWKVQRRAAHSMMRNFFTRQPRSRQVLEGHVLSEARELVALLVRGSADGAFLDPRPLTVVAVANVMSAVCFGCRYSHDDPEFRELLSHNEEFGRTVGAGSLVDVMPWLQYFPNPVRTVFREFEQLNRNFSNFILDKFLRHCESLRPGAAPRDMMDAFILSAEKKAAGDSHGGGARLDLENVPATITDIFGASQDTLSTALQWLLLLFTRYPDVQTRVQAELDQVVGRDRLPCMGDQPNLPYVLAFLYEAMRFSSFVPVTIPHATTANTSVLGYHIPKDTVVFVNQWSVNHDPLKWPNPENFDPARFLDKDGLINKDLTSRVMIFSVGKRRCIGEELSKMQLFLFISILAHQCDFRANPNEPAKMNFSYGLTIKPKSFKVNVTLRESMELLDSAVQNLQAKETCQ
Put plainly: Inhibition of human recombinant CYP1B1 expressed in HEK293 cells using 7-ethoxyresorufin substrate substrate preincubated for 30 mins followed by substrate addition and measured after 60 mins by fluorescence assay relative to control. In kind it is ADME, cell-based. In a few lines: as §2

The target of series [6] is CYP2C9 (Homo sapiens, UniProt P11712). Put plainly: Inhibition of recombinant human CYP2C9 expressed in baker's yeast-derived microsomes (Sacchrosomes) at 10 uM using 3-cyano-7-ethoxycoumarin substrate by EROD assay relative to control. The note with it: probe 3-cyano-7-ethoxycoumarin. In kind it is ADME. The essentials:
as §1

CYP2D6, sequence (P10635 whole entry, canonical isoform): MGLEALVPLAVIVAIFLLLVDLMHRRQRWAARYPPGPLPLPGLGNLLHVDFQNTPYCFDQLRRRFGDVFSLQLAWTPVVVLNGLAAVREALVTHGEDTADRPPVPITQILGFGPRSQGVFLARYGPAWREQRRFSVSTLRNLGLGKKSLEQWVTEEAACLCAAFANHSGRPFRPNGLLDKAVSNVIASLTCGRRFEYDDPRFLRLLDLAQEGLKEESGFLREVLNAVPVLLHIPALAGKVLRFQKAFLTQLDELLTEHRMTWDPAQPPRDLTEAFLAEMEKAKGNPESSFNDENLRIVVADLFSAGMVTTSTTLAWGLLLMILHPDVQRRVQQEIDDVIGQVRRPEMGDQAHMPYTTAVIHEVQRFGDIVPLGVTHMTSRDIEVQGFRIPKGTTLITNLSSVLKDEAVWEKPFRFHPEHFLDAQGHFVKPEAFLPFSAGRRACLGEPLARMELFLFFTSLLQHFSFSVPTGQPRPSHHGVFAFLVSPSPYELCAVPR
CYP2C9, sequence (P11712 whole entry): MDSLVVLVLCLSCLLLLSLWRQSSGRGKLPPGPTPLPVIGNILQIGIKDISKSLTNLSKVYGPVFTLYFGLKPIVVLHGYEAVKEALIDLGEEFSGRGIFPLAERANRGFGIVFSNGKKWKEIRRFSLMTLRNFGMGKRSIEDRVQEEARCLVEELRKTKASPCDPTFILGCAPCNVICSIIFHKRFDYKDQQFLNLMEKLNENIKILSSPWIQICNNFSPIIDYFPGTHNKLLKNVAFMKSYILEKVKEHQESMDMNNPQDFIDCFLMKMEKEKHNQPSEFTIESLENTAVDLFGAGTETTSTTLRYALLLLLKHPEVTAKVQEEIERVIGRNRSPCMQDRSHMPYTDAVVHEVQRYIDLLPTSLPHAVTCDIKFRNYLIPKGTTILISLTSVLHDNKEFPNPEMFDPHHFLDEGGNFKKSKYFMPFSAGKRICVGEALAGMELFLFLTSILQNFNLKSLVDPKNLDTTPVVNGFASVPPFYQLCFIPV

On to `COc1c2ccoc2cc2oc(=O)ccc12` [BERGAPTEN], for which the inhibition at 10 µM is 9% in series [1], 68% in series [3] and 4% in series [6]. Also, the inhibition at 1 h, 10 µM in series [2] is 91%. Further, the Ratio IC50 in series [4] turned out to be 192. In addition, in series [5], the IC50 came to 15.3 µM.

Regarding `COc1c2ccoc2c(OC)c2oc(=O)ccc12` [ISOPIMPINELLIN], the inhibition at 10 µM in series [1] was 0%; in series [3], 71%; in series [6], 0%. Further, in series [2], the inhibition at 1 h, 10 µM is 91%. The Ratio IC50 in series [4] was 319. Also, the IC50 in series [5] came to 6.38 µM.
